Reference: ChEMBL document CHEMBL1122835, “Synthesis and pharmacology of the potent angiotensin-converting enzyme inhibitor N-[1(S)-(ethoxycarbonyl)-3-phenylpropyl]-(S)-alanyl-(S)-pyroglutamic acid” (J Med Chem, 1985)

Tests used:
[1] = molecular target: T1, Angiotensin-converting enzyme (Rattus norvegicus) (UniProt P47820); experiment: Inhibitory activity was determined against Angiotensin I converting enzyme; type: functional
T1 sequence (whole entry): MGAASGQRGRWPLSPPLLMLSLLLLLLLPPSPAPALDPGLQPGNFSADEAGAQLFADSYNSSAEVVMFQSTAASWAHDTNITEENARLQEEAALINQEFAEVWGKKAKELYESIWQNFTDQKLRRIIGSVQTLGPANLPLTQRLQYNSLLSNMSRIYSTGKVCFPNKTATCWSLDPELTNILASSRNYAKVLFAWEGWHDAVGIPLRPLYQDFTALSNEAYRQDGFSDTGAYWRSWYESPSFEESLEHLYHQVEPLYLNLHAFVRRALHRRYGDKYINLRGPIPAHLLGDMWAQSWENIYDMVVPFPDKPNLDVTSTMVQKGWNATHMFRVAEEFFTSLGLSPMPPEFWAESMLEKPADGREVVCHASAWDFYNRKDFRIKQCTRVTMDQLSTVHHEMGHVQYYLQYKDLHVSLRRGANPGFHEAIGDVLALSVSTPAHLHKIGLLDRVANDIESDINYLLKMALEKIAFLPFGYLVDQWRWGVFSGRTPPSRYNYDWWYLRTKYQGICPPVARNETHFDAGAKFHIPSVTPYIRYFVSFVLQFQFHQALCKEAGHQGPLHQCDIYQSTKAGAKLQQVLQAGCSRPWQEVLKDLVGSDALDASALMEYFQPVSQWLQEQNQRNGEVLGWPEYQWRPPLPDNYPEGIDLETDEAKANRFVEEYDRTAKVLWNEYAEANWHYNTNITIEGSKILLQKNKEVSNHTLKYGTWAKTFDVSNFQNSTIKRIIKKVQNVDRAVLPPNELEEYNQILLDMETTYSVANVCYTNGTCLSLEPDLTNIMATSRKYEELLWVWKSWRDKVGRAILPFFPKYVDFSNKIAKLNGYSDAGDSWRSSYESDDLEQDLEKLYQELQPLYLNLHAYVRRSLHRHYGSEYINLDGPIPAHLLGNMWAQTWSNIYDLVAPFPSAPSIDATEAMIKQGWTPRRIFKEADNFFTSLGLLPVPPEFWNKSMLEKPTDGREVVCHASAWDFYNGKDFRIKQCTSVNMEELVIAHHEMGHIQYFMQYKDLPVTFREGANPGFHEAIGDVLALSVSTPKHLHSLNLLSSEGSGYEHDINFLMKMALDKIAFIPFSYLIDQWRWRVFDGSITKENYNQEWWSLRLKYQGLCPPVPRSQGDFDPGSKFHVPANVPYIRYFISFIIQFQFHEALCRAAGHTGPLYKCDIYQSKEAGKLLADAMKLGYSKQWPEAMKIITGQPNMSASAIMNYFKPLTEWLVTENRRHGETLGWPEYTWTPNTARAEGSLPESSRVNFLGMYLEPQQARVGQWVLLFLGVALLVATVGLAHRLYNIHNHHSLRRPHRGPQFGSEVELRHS

Rattus norvegicus [2] = experiment: Effect on vasopressor response caused by angiotensin I (AI) in anesthetized normotensive rat, administered intravenously at dose 0.030 mg/kg; type: functional; conditions: dose 0.03 mg/kg; route intravenous
Procedure, shortened: (§1)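 Male Charles River CD rats, 380–500 g, anesthetized with pentobarbital Na 15 mg/kg plus barbital 220 mg/kg ip, held at 37 °C. Femoral artery pressure recorded. AI 0.3 μg/kg and AII 0.1 μg/kg given iv as challenges. Cumulative iv drug in saline, 0.01–0.81 mg/kg, each dose followed by AI/AII challenges at 5-min intervals. ED50 = 50% change from control response, by linear regression.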

Rattus norvegicus [3] = experiment: Decrease in systolic blood pressure of Spontaneous Hypertensive Rats (SHR) pretreated with hydrochlorothiazide upon oral administration at 10 mm/kg; type: functional, Artery
Procedure, shortened: (§2)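 Male SHR, 13 weeks old, given HCTZ 25 mg/kg po in 0.25% methylcellulose daily for 3 days. Drug given orally in water (5 mL/kg) 1 h after the third dose. Tail-cuff systolic pressure and pulse-count heart rate taken 1.5 h later after 20 min warming at 38 °C. ANOVA with Duncan's test; ED30 by linear regression.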

Rattus norvegicus [4] = experiment: Activity against the bradykinin Response in anesthetized normotensive rat, administered intravenously at dose 0.0033 mg/kg; type: functional; conditions: route intravenous
Procedure, shortened: (§3)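 Anesthetized (pentobarbital/barbital ip) male Charles River CD rats, 380–500 g, kept at 37 °C. Femoral artery blood pressure recorded. Control depressor response to bradykinin 1 μg/kg iv, then cumulative iv drug in 0.9% saline (1 mL/kg), 0.0033–0.27 mg/kg. Bk challenge 5 min after each dose. ED50 = dose giving a 50% change from control, by linear regression; N = 8.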

Rattus norvegicus [5] = experiment: Hypotensive activity was determined in low-sodium treated rat, dose 3 mg/kg administered orally at 5 hr; type: functional; conditions: route oral
Procedure, shortened: (§4)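 Male CD rats, 11 weeks old, kept on a sodium-deficient diet for 3 weeks and fasted overnight, were dosed orally with aqueous solutions (5 mL/kg), water as control. Systolic pressure measured by tail cuff at the stated post-dose time. ANOVA with Duncan's test.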

Rattus norvegicus [6] = experiment: Decrease in systolic blood pressure of Spontaneous Hypertensive Rats (SHR) pretreated with hydrochlorothiazide upon oral administration at 30 mm/kg; type: functional, Artery; procedure, shortened: as §2
Rattus norvegicus [7] = experiment: Effect on vasopressor response caused by angiotensin I (AI) in anesthetized normotensive rat, administered intravenously at dose 0.090 mg/kg; type: functional; conditions: dose 0.09 mg/kg; route intravenous; procedure, shortened: as §1
Rattus norvegicus [8] = experiment: Percent decrease in angiotensin I pressor response was measured in rat, administered intravenously at dose 0.030 mg/kg; type: functional; conditions: dose 0.03 mg/kg; route intravenous
Procedure, shortened: (§5)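 Anesthetized (pentobarbital Na 15 mg/kg + barbital 220 mg/kg ip), tracheotomized male Charles River CD rats, 380–500 g, femoral cannulas, heated board at 37 °C. Control pressor responses to angiotensin I 0.3 μg/kg then angiotensin II 0.1 μg/kg iv; drug iv in 0.9% saline (free base), AI and AII repeated at 5-min intervals, cumulative 0.01–0.81 mg/kg. Peak arterial pressure rise versus control.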

Rattus norvegicus [9] = experiment: Activity against the bradykinin Response in anesthetized normotensive rat, administered intravenously at dose 0.010 mg/kg; type: functional; conditions: dose 0.01 mg/kg; route intravenous; procedure, shortened: as §3
Rattus norvegicus [10] = experiment: Activity against the bradykinin Response in anesthetized normotensive rat, administered intravenously at dose 0.030 mg/kg; type: functional; conditions: dose 0.03 mg/kg; route intravenous; procedure, shortened: as §3
Rattus norvegicus [11] = experiment: Hypotensive activity was determined in low-sodium treated rat, dose 3 mg/kg administered orally at 2 hr; type: functional; conditions: route oral; procedure, shortened: as §4
Rattus norvegicus [12] = experiment: Hypotensive activity was determined in low-sodium treated rat, dose 10 mg/kg administered orally at 5 hr; type: functional; conditions: route oral; procedure, shortened: as §4
Rattus norvegicus [13] = experiment: Percent change was determined in bradykinin depressor response n anesthetized normotensive rat, administered intravenously at dose 0.090 mg/kg; type: functional; conditions: dose 0.09 mg/kg; route intravenous
Procedure, shortened: (§6)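 Male Charles River CD rats (380–500 g), pentobarbital Na 15 mg/kg plus barbital 220 mg/kg ip, tracheotomized, femoral artery/vein cannulated, kept at 37 °C. Control bradykinin 1 μg/kg iv depressor response, separate from angiotensin tests; drug iv in 0.9% saline (1 mL/kg, free base) 10 min later, Bk 5 min after each cumulative dose (0.0033–0.27 mg/kg). Maximum fall in arterial pressure versus control response; N = 8.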

Rattus norvegicus [14] = experiment: Activity against the bradykinin Response in anesthetized normotensive rat, administered intravenously at dose 0.090 mg/kg; type: functional; conditions: dose 0.09 mg/kg; route intravenous; procedure, shortened: as §3
Rattus norvegicus [15] = experiment: Percent decrease in angiotensin I pressor response was measured in rat, administered intravenously at dose 0.27 mg/kg; type: functional; conditions: route intravenous; procedure, shortened: as §5
Rattus norvegicus [16] = experiment: Change in heart rate was determined at a dose 10 mg/kg; type: functional; procedure, shortened: as §2
Rattus norvegicus [17] = experiment: Percent change was determined in bradykinin depressor response in anesthetized normotensive rat, administered intravenously at dose 0.010 mg/kg; type: functional; conditions: dose 0.01 mg/kg; route intravenous; procedure, shortened: as §6
Rattus norvegicus [18] = experiment: Percent change was determined in bradykinin depressor response in anesthetized normotensive rat, administered intravenously at dose 0.030 mg/kg; type: functional; conditions: dose 0.03 mg/kg; route intravenous; procedure, shortened: as §6
Rattus norvegicus [19] = experiment: Percent decrease in angiotensin I pressor response was measured in rat, administered intravenously at dose 0.81 mg/kg; type: functional; conditions: route intravenous; procedure, shortened: as §5
Rattus norvegicus [20] = experiment: Decrease in systolic blood pressure of Spontaneous Hypertensive Rats (SHR) pretreated with hydrochlorothiazide upon oral administration at 3 mm/kg; type: functional, Artery; procedure, shortened: as §2
Rattus norvegicus [21] = experiment: Hypotensive activity was determined in low-sodium treated rat, dose 30 mg/kg administered orally at 5 hr; type: functional; conditions: route oral; procedure, shortened: as §4
Rattus norvegicus [22] = experiment: Effect on vasopressor response caused by angiotensin I (AI) in anesthetized normotensive rat, administered intravenously at dose 0.81 mg/kg; type: functional; conditions: route intravenous; procedure, shortened: as §1
Rattus norvegicus [23] = organism: Rattus norvegicus; experiment: Dose required to reduce systolic blood pressure by 30 mmHg; type: functional; conditions: Artery; procedure, shortened: as §2
Rattus norvegicus [24] = experiment: Percent change was determined in bradykinin depressor response in anesthetized normotensive rat, administered intravenously at dose 0.0033 mg/kg; type: functional; conditions: route intravenous; procedure, shortened: as §3
Rattus norvegicus [25] = experiment: Hypotensive activity was determined in low-sodium treated rat, dose 10 mg/kg administered orally at 2 hr; type: functional; conditions: route oral; procedure, shortened: as §4
Rattus norvegicus [26] = experiment: Effect on vasopressor response caused by angiotensin I (AI) in anesthetized normotensive rat, administered intravenously at dose 0.27 mg/kg; type: functional; conditions: route intravenous; procedure, shortened: as §1
Rattus norvegicus [27] = organism: Rattus norvegicus; experiment: Effective dose was determined to increase the vasoResponse in rat; type: functional; procedure, shortened: as §3
Rattus norvegicus [28] = experiment: Change in heart rate was determined at a dose 3 mg/kg; type: functional; procedure, shortened: as §2
Rattus norvegicus [29] = experiment: Effective dose to produce AcE inhibition in rat, administered intravenously; type: functional; conditions: iv; procedure, shortened: as §1
[30] = Half life was determined; type: ADME; conditions: rat
Procedure, shortened: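 Rats anesthetized with pentobarbital/barbital received a single iv dose, 0.2 or 0.08 mg/kg. AI 0.3 μg/kg iv given at 5 min, then every 10 min for 210 min. Half-life = time for the AI pressor response to fall to 50% of its peak inhibition.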

Rattus norvegicus [31] = experiment: Effect on vasopressor response caused by angiotensin I (AI) in anesthetized normotensive rat, administered intravenously at dose 0.010 mg/kg; type: functional; conditions: dose 0.01 mg/kg; route intravenous; procedure, shortened: as §1
Rattus norvegicus [32] = experiment: Percent decrease in angiotensin I pressor response was measured in rat, administered intravenously at dose 0.010 mg/kg; type: functional; conditions: dose 0.01 mg/kg; route intravenous; procedure, shortened: as §5
Rattus norvegicus [33] = experiment: Percent decrease in angiotensin I pressor response was measured in rat, administered intravenously at dose 0.090 mg/kg; type: functional; conditions: dose 0.09 mg/kg; route intravenous; procedure, shortened: as §5
Rattus norvegicus [34] = experiment: Change in heart rate was determined at a dose 30 mg/kg; type: functional; procedure, shortened: as §2
Rattus norvegicus [35] = experiment: Hypotensive activity was determined in low-sodium treated rat, dose 30 mg/kg administered orally at 2 hr; type: functional; conditions: route oral; procedure, shortened: as §4

CCOC(=O)[C@H](CCc1ccccc1)N[C@H](C)C(=O)N1C(=O)CC[C@H]1C(=O)O
ED50 [1]: 4 mg/kg

CCOC(=O)[C@H](CCc1ccccc1)N[C@@H](C)C(=O)N1CCC[C@H]1C(=O)O [ENALAPRIL]
Response (Rattus norvegicus [2]): 27 mmHg
Blood pressure (Rattus norvegicus [3]): 169 mmHg
Response (Rattus norvegicus [4]): -27 mmHg
Activity (Rattus norvegicus [5]): 128 mmHg
Blood pressure (Rattus norvegicus [6]): 163 mmHg
Response (Rattus norvegicus [7]): 17 mmHg
Decrease (Rattus norvegicus [8]): 37%
Response (Rattus norvegicus [9]): -45 mmHg
Response (Rattus norvegicus [10]): -61 mmHg
Activity (Rattus norvegicus [11]): 148 mmHg
Activity (Rattus norvegicus [12]): 123 mmHg
Change (Rattus norvegicus [13]): 107%
Response (Rattus norvegicus [14]): -60 mmHg
Decrease (Rattus norvegicus [15]): 81%
Heart rate (Rattus norvegicus [16]): 380 beats min-1
Change (Rattus norvegicus [17]): 55%
Change (Rattus norvegicus [18]): 110%
Decrease (Rattus norvegicus [19]): 84%
Blood pressure (Rattus norvegicus [20]): 199 mmHg
Activity (Rattus norvegicus [21]): 128 mmHg
Response (Rattus norvegicus [22]): 7 mmHg
ED30 (Rattus norvegicus [23]): 1.5 mg/kg
Change (Rattus norvegicus [24]): -7%
Activity (Rattus norvegicus [25]): 138 mmHg
Response (Rattus norvegicus [26]): 8 mmHg
ED50 (Rattus norvegicus [27]): 0.0097 mg/kg
Heart rate (Rattus norvegicus [28]): 378 beats min-1
ED50 (Rattus norvegicus [29]): 0.066 mg/kg
half-life [30]: 2.5 h
Response (Rattus norvegicus [31]): 37 mmHg
Decrease (Rattus norvegicus [32]): 14%
Decrease (Rattus norvegicus [33]): 60%
Heart rate (Rattus norvegicus [34]): 386 beats min-1
Activity (Rattus norvegicus [35]): 134 mmHg
